Measurements published in ChEMBL document CHEMBL3576866, “Discovery of a Cyclic Boronic Acid β-Lactamase Inhibitor (RPX7009) with Utility vs Class A Serine Carbapenemases” (J Med Chem, 2015).

Tests used:
Klebsiella pneumoniae [1] = test: Inhibition of Klebsiella pneumoniae KP1087 CTX-M-15 assessed as biapenem MIC at 4 ug/ml by broth microdilution method
[2] = biological target: Carbapenem-hydrolyzing beta-lactamase KPC (Klebsiella pneumoniae) (UniProt Q9F663); test: Inhibition of Klebsiella pneumoniae KP1083 KPC-3 assessed as meropenem MIC at 4 ug/ml by broth microdilution method
Outline: (§1)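 CLSI broth microdilution (M07-A9, 2012) MIC of the carbapenem against clinical serine carbapenemase-producing strain, tested alone and with the inhibitor held at a fixed 4 μg/mL.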

Klebsiella pneumoniae [3] = test: Inhibition of Klebsiella pneumoniae KP1004 SHV-11 assessed as meropenem MIC at 4 ug/ml by broth microdilution method; outline: as §1
[4] = biological target: Class A carbapenemase KPC-2 (Escherichia coli) (UniProt A8DS27); test: Inhibition of Escherichia coli EC1007 KPC-3 assessed as meropenem MIC at 4 ug/ml by broth microdilution method
Klebsiella pneumoniae [5] = test: Inhibition of Klebsiella pneumoniae KP1087 KPC-2 assessed as meropenem MIC at 4 ug/ml by broth microdilution method; outline: as §1
[6] = AUC (0 to infinity) in rat at 100 mg/kg, iv administered as 0.5 hrs infusion by HPLC-MS method; type: ADME, organism-based; design: dose 100 mg/kg, route intravenous, time infinity; settings: in vivo
Prothrombin = Prothrombin (Homo sapiens, UniProt P00734); test: Inhibition of thrombin (unknown origin) using Benz-FVR-AMC as substrate preincubated for 10 mins followed by substrate addition measured for 30 mins by spectrophotometric analysis
Outline: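 Thrombin, from a commercial source, in 20 mM Tris-HCl, pH 8, 150 mM NaCl, 2.5 mM CaCl2. Preincubated with inhibitor at various concentrations for 10 min at 37 °C. Benz-FVR-AMC (listed at 10 μM) was then added and the signal monitored for 30 min. Rates were relative to untreated; IC50 is the concentration giving 50% inhibition.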

[7] = biological target: Lysosomal protective protein (Homo sapiens, UniProt P10619); test: Inhibition of cathepsin A (unknown origin) using MCA-RPPGFSAFK-Dnp as substrate preincubated for 10 mins followed by substrate addition measured for 30 mins by […] analysis
Mus musculus = test: Toxicity in Swiss webster neutropenic mouse lung infection model up to 1000 mg/kg, administered every 2 hrs starting at 2 hrs; type: organism-based; settings: in vivo
Escherichia coli [8] = test: Inhibition of Escherichia coli EC1008 CTX-M-3 assessed as cefepime MIC at 4 ug/ml by broth microdilution method
Outline: (§2)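 CLSI broth microdilution (M07-A9) against clinical strains expressing serine β-lactamases.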

[9] = biological target: Beta-lactamase (Enterobacter cloacae) (UniProt P05364); test: Inhibition of Enterobacter cloacae ECL1061 AmpC assessed as cefepime MIC at 4 ug/ml by broth microdilution method
Enterobacter cloacae [10] = test: Inhibition of Enterobacter cloacae EC1010 CMY-6 assessed as cefepime MIC at 4 ug/ml by broth microdilution method; outline: as §2
[11] = biological target: T1, Class A carbapenemase (Enterobacter cloacae) (UniProt A7WP95); test: Inhibition of Enterobacter cloacae ECL1058 KPC-3 assessed as biapenem MIC at 4 ug/ml by broth microdilution method
T1 sequence (whole entry): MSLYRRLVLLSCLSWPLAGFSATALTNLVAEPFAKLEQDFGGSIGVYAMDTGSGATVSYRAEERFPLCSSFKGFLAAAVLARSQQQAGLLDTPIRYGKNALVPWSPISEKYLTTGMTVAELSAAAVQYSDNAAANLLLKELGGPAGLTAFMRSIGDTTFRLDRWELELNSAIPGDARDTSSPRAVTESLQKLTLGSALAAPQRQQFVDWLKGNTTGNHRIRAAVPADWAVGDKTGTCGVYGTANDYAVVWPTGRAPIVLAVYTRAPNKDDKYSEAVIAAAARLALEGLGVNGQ

Klebsiella oxytoca [12] = test: Inhibition of Klebsiella oxytoca KX1017 SHV-30 assessed as biapenem MIC at 4 ug/ml by broth microdilution method
Klebsiella pneumoniae [13] = test: Inhibition of Klebsiella pneumoniae KP1008 KPC-2 assessed as biapenem MIC at 4 ug/ml by broth microdilution method; outline: as §1
Klebsiella pneumoniae [14] = test: Inhibition of Klebsiella pneumoniae KP1084 SHV-11 assessed as ertapenem MIC at 4 ug/ml by broth microdilution method; outline: as §1
Klebsiella pneumoniae [15] = test: Inhibition of Klebsiella pneumoniae KP1087 KPC-2 assessed as ertapenem MIC at 4 ug/ml by broth microdilution method; outline: as §1
[16] = biological target: Carbapenem-hydrolyzing beta-lactamase KPC (Klebsiella pneumoniae) (UniProt Q9F663); test: Inhibition of Klebsiella pneumoniae KP1083 KPC-3 assessed as imipenem MIC at 4 ug/ml by broth microdilution method
Klebsiella pneumoniae [17] = test: Inhibition of Klebsiella pneumoniae KP1008 KPC-2 assessed as ertapenem MIC at 4 ug/ml by broth microdilution method; outline: as §1
Klebsiella pneumoniae [18] = test: Inhibition of Klebsiella pneumoniae KP1088 SHV-11 assessed as ertapenem MIC at 4 ug/ml by broth microdilution method
Outline: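 CLSI broth microdilution (M07-A9, 2012) against the clinical K. pneumoniae isolate. Carbapenem MICs were read alone and with 9f held at a fixed 4 μg/mL.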

[19] = biological target: Beta-lactamase (Klebsiella pneumoniae) (UniProt Q93LQ9); test: Inhibition of Klebsiella pneumoniae KP1084 KPC-3 assessed as imipenem MIC at 4 ug/ml by broth microdilution method
Klebsiella pneumoniae [20] = test: Inhibition of Klebsiella pneumoniae KP1087 SHV-11 assessed as imipenem MIC at 4 ug/ml by broth microdilution method
Outline: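 CLSI broth microdilution (M07-A9) against clinical K. pneumoniae strain KP1087 (KPC-2, CTX-M-15, SHV-11, TEM-1); carbapenem MIC (μg/mL) read with the inhibitor held at a fixed 4 μg/mL, alongside carbapenem alone.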

Enterobacter cloacae [21] = test: Inhibition of Enterobacter cloacae ECL1058 SHV-11 assessed as imipenem MIC at 4 ug/ml by broth microdilution method
Klebsiella oxytoca [22] = test: Inhibition of Klebsiella oxytoca KX1017 OXA-2 assessed as imipenem MIC at 4 ug/ml by broth microdilution method
Klebsiella pneumoniae [23] = test: Inhibition of Klebsiella pneumoniae KP1004 KPC-2 assessed as imipenem MIC at 4 ug/ml by broth microdilution method; outline: as §1
[24] = Inhibition of Escherichia coli recombinant SHV-12 assessed as substrate nitrocefin degradation preincubated for 10 mins followed by substrate addition measured every 10 secs for 10 mins by spectrophotometric analysis
Outline: (§3)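 β-Lactamases purified from overexpressing recombinant E. coli. Enzyme preincubated with inhibitor at varying concentrations for 10 min at room temperature in 50 mM Na phosphate pH 7.0, 0.1 mg/mL BSA. Then 50 μM nitrocefin (final) added and cleavage read at 490 nm every 10 s for 10 min. Ki derived by the Waley method.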

[25] = Inhibition of Escherichia coli recombinant P99 assessed as substrate nitrocefin degradation preincubated for 10 mins followed by substrate addition measured every 10 secs for 10 mins by spectrophotometric analysis; outline: as §3
[26] = Inhibition of Escherichia coli recombinant CMY-2 assessed as substrate nitrocefin degradation preincubated for 10 mins followed by substrate addition measured every 10 secs for 10 mins by spectrophotometric analysis; outline: as §3
Escherichia coli [27] = test: Inhibition of Escherichia coli EC1011 TEM-26 assessed as cefepime MIC at 4 ug/ml by broth microdilution method; outline: as §2

Lysosomal protective protein, sequence (P10619 29-326 limits assumed): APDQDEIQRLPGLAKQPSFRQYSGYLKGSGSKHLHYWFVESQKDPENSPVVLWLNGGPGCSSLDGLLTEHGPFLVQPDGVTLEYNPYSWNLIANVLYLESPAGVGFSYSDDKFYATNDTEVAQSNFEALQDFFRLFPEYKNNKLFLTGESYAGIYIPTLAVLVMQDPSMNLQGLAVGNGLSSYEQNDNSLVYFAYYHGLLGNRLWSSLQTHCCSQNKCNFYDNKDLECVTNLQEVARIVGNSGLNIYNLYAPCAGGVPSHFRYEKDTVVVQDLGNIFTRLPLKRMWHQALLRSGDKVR
Lysosomal protective protein, sequence (P10619 327-480 limits assumed): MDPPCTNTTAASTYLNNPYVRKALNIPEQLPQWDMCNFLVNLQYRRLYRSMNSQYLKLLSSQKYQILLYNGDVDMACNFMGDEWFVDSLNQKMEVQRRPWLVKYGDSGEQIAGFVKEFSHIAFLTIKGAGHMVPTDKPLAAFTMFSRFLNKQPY

O=C(O)C[C@@H]1CC[C@H](NC(=O)Cc2cccs2)B(O)O1 [VABORBACTAM]
MIC (Klebsiella pneumoniae [1]): 0.25 µg/mL
MIC [2]: < 0.06 µg/mL
MIC (Klebsiella pneumoniae [3]): ≤ 0.06 µg/mL
MIC [4]: < 0.06 µg/mL
MIC (Klebsiella pneumoniae [5]): 1 µg/mL
AUC(0-inf) [6]: 64000 ng·h/mL
IC50 (Prothrombin): > 1000 µM
IC50 [7]: 1000 µM
Activity (Mus musculus): Non-toxic
MIC (Escherichia coli [8]): 4 µg/mL
MIC [9]: 2 µg/mL
MIC (Enterobacter cloacae [10]): 4 µg/mL
MIC [11]: < 0.06 µg/mL
MIC (Klebsiella oxytoca [12]): < 0.06 µg/mL
MIC (Klebsiella pneumoniae [13]): ≤ 0.06 µg/mL
MIC (Klebsiella pneumoniae [14]): 4 µg/mL
MIC (Klebsiella pneumoniae [15]): 2 µg/mL
MIC [16]: 0.13 µg/mL
MIC (Klebsiella pneumoniae [17]): ≤ 0.06 µg/mL
MIC (Klebsiella pneumoniae [18]): ≤ 0.06 µg/mL
MIC [19]: 0.25 µg/mL
MIC (Klebsiella pneumoniae [20]): 0.25 µg/mL
MIC (Enterobacter cloacae [21]): 0.25 µg/mL
MIC (Klebsiella oxytoca [22]): 0.13 µg/mL
MIC (Klebsiella pneumoniae [23]): ≤ 0.06 µg/mL
Ki [24]: 0.029 µM
Ki [25]: 0.053 µM
Ki [26]: 0.099 µM
MIC (Escherichia coli [27]): 2 µg/mL
